Results: the EternaBench riboswitch data

Tested on: MS2 coat protein
Assay: apparent Kd, MS2 coat protein; higher = weaker binding; RNA-MaP array; FMN 200 µM where present
In short: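 Stalled E. coli RNA polymerase transcribed the designs on Illumina sequencing-chip clusters. SNAP-549-labelled MS2 coat protein was titrated from 0.7 or 1.5 nM, doubling to 3 µM, without and then with constant ligand, in 100 mM Tris-HCl pH 7.5, 80 mM KCl, 4 mM MgCl2, BSA, DTT, yeast tRNA and Tween-20. Per-cluster binding curves were fitted to green signal normalised to red-channel RNA signal and control-cluster median Fmax. The apparent Kd is the median of the filtered fits.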

[1] = designed as: ON switch for flavin mononucleotide, no ligand
[2] = ligand present: flavin mononucleotide, designed as: ON switch for flavin mononucleotide
[3] = designed as: OFF switch for flavin mononucleotide, no ligand
[4] = ligand present: flavin mononucleotide, designed as: OFF switch for flavin mononucleotide

Sequence	apparent Kd [1]	apparent Kd [2]	apparent Kd [3]	apparent Kd [4]
CUGACAGCGCAGAAGGGAGAUCCUACAUGAGGAUCACCCAUGUGGGCUCUCAGGAUAUGCACGUGUAUACCGAAAGUGGUAUUG	13.4 nM	5.99 nM	–	–
GUGGGUGAUGGAGGAUAUGACGACGGGUUUUACAUGAGGAUCACCCAUGUGGCGUUCCGCAAAAGUCAGAAGGCCAGGUAUACU	332 nM	40.6 nM	–	–
GUGGAGUAAGGAUAUACAUGAGGAUCACCCAUGUGAGGGUAUGUGAUGGGAGUAGGUUGUAGAAGGUACGAGGA	–	–	287 nM	131 nM
AAGCUGGUAGGAUAUGCUAGGGCGAUUAAUACGCCGAUAGUACAUGAGGAUCACCCAUGUAGAAGGGCCAGAAA	–	–	23.6 nM	17.8 nM
AGGUGUAGAGGAUAUUUAUUCUUCCACAUGAGGAUCACCCAUGUCCCGGUCACCAGGGACGGAGAAGGCUACACCA	–	–	77 nM	88.3 nM
UUGUGUGUAGAGGAUAUCUGCGCGCGCGCGCGCGGAGAAGGCUGUACAUGAGGAUCACCCAUGUUGUGUGUGUG	–	–	71.8 nM	29.9 nM
CCGUCCUGAGGAUAUCCACCCUCAUACAUGAGGAUCACCCAUGUUCACCUUUGGGUUCCCGGAGAAGGCAGUUUUC	–	–	80.2 nM	109 nM
AGGAGGUUAGGAUAUGCUGCUCGUCACUUGCGUGAUGAGUAGCAGAAGGAACAUGAGGAUCACCCAUGUAAAGA	–	–	29.7 nM	35.1 nM
GGACGUCUCAUUUACAUGAGGAUCACCCAUGUCGAUAGACAUGAGGAUAUGGAUCCGAAUCGGAUCCAGAAGGCAUGGACGUCC	1130 nM	63.4 nM	–	–
GUUUAGUGAGGAUAUGUGGCGUGGAUCGAGCGCGGUCUGCUACAGAAGGCACAUGAGGAUCACCCAUGUUUCUC	–	–	166 nM	329 nM
CGGAUGUCAGGAUAUCGUGCAUACAACGAAAGUUCUAUGUGCGAGAAGGGACAUGAGGAUCACCCAUGUUACGG	–	–	252 nM	588 nM
GCGAUUUUGUAAGGAUAUACUCGAGUUUUAAGAGUAGAAGGUACUUACAUGAGGAUCACCCAUGUCUAACGUAAUACUAGUCGC	10.3 nM	9.24 nM	–	–
UGGUACAUGGGAGGAUAUCCUCAAGAACAUGAGGAUCACCCAUGUAAUUAUAAGCCGAAAGGCAUGGAGAAGGCCCAUGUACCU	66.4 nM	16 nM	–	–
AAAACAUGAGGAUCACCCAUGUUAAGAUCGGUUAAUAGAAGUGAGGAUAUACGAAGUUAAAGCUGGUAGAAGGCACUGGGUACA	29.2 nM	26.5 nM	–	–
AAAAAACAUGAGGAUCACCCAUGUGAGGAUAUCCUGGUUGAAAAAAAAAAAACAACCAGGAGAAGGCACAAAAA	–	–	88.4 nM	132 nM
AGAUUUUUACAUGAGGAUCACCCAUGUUAAUAGGUGUUUGUCAGAAGGCAUUAUGAGAGAAUUAAUGAGGAUAUGAAGUUUCAU	40.4 nM	27.8 nM	–	–
UGCUAGUCAGGAUAUACGUACAUGUCAUUAGACGUGAAGGGACAUGAGGAUCACCCAUGUAGAAGGGACUAGCU	–	–	42.4 nM	149 nM
GCCAAUACCGAGGAUAUCCUGAAGCACAUAUCUGGAGAAGGCGGUACAUGAGGAUCACCCAUGUGCUCGUGAGA	–	–	21.6 nM	33 nM
UAGCGCUGUCGAGAGGAUAUGCGGUGAUGGACAUGAGGAUCACCCAUGUUAGCGAUAGCAUUACGGUAGAAGGCUCUACAGCUGC	27.6 nM	13.6 nM	–	–
GGGUACAUCGGAGGAUAUCAUGUAAAUACAUGAGGAUCACCCAUGUCGAUGGAGGCAUCGGAGAUUGAGAAGGCCGAUGUACCG	566 nM	17.6 nM	–	–
CAUUAUUAUCGAGGAUAUCCUAUUGAAAUUCUGGGAGAAGGCGGACUCAACAUGAGGAUCACCCAUGUGAGACGGGUGCUAGGG	–	–	26.8 nM	25.2 nM
ACUAUAUAUGAGAAGGUGAAGUGGAAACAUGAGGAUCACCCAUGUAAUACGAAGCGUAUUUUUAUCAAGGAUAUCAUAUAUAGA	10.2 nM	8.02 nM	–	–
CGGGUCUGAGGAUAUCCAUCCUCAUACAUGAGGAUCACCCAUGUUCACCCUUGGGUUCCCGGAGAAGGCAGUUUUC	–	–	153 nM	177 nM
GUGUGCUGAGGAUAUACAGAGGAAGAUAAUACAAUAUAAGUACAUGAGGAUCACCCAUGUAGAAGGCAGAGUGU	–	–	28.2 nM	26.4 nM

Sequence	apparent Kd [1]	apparent Kd [2]	apparent Kd [3]	apparent Kd [4]
GUAGCUAUUAUUAUACAUGAGGAUCACCCAUGUUACAUGUGUAAGGAUAUUGAAGUUAUUAUUAUCAAGAAGGUACUAUGCUAC	15.5 nM	8.71 nM	–	–
CGUCUAUGCUAGAAGGCAUGAAACAUGAGGAUCACCCAUGUCAAAGACAUGAGGAUAUAGCAUAGACGAAAAGUGCGAAAGCAC	4.43 nM	3.26 nM	–	–
UCGCGGGUGCAGAAGGGAUAGGCCUAUUGUCGUGGUGUCCAAACUUAACAUGAGGAUCACCCAUGUCAGGAUAUGCCCACGCGA	–	–	73.9 nM	117 nM
AAAAGGUGAGGAUAUACAUGAGGAUCACCCAUGUAGAAAGGAAGUGUAAAAAAAAAGUGUAGAAGGCAUCAUGA	–	–	58.7 nM	60.6 nM
UGUCGGAGCAGAGGAUAUUACAUGAGGAUCACCCAUGUAUGAUCCAAUAGCUGGAAACAGCAAUGUAAGAAGGCUGCUCCGACA	–	–	291 nM	8.48 nM
CGUGUGUCAGGAUAUUAGUAGUGUGUGGAUACAUAUAUUGCUGAGAAGGGACAUGAGGAUCACCCAUGUAUACG	–	–	46.9 nM	169 nM
CUUUCGUGAGGAUAUGAGGCUUCGAUCGUGAGAUCGAGGCUACAGAAGGCACAUGAGGAUCACCCAUGUUCCUC	–	–	30.9 nM	392 nM
UUGGACGUCGUAGGGUAUGUAGGAUAUUCCUACAUGAGGAUCACCCAUGUUGACAUGGAAGAAGGACAGAAGGACGAUGUCCAU	106 nM	4.37 nM	–	–
GCAGCUAAUAUUAUACAUGAGGAUCACCCAUGUUACAUGAGUAAGGAUAUUGAUGAUUAUAUAAACAAGAAGGUACGUAGCUGC	15.7 nM	7.49 nM	–	–
GGAUAGGACAGAGGAUAUACCGAUAGGAUCUACUAUCGAAUAAUCCUCACAUGAGGAUCACCCAUGUAGAAGGCUGUCCUAUCG	–	–	21.3 nM	143 nM
UUACCUCAUAUGGUUACAUGAGGAUCACCCAUGUGAAUAGCACAGGAUAUCACGAGGGCCACGUGUGAGAAGGGUGAUGUGAGG	438 nM	167 nM	–	–
AAAGUGCCGACGAAGGAUAUAGCGGGUGAGACAUGAGGAUCACCCAUGUAUGCAGAACUCAUCCUCUAGAAGGUUGAGACGGCUA	113 nM	177 nM	–	–
AUAUCCGAAGCAGGAUAUCGACGAGGUGUCGAGGUAGAGCGUAUUCACAUGAGGAUCACCCAUGUCGAGAAGGGCUACAGGAUA	–	–	56.5 nM	15.9 nM
AGGAAUUUGUAGAAGGACGACUAUUAAGAUUUCGUAGGAUAUACUAUUUACAUGAGGAUCACCCAUGUUUAAAUGGAACAAUGU	–	–	8.06 nM	11.1 nM
UAAAUUUUAUGAUAUUAUGACAUUAGAAGGCUGUACAUGUUGAUACAUGAGGAUCACCCAUGUAUAGAGGAUAUAGACAAUUUU	–	–	31 nM	65.1 nM
GAAUGAAAGCAGAAGGCCGCACAUGAGGAUCACCCAUGUGAAAACAGAUGGAGGAUAUGCGAACGUUCGCUUUGAAAAGUAAAG	13.5 nM	6.35 nM	–	–
CGGUGCUGAGGAUAUACAUGAGGAUCACCCAUGUGUUCCGGCUAGCUGACUGGCGCUUGUAGAAGGCAGUACUG	–	–	17.3 nM	101 nM
GGACGUCGGAUAAACAUGAGGAUCACCCAUGUAACUAGACAUGAGGAUAUGGAUUCUAAUUGGAUCCAGAAGGUAUCGACGUCC	193 nM	211 nM	–	–
AAUAGUUCCGAGGAUAUAUCUCCACCGUGGGUGGUAGAAGGCGGGACAUGAGGAUCACCCAUGUACAAAUUCUC	–	–	75.2 nM	98.1 nM
UCAUGAAGGGCAGGAUAUGGACAUGAGGAUCACCCAUGUACAUGGGAUAAUAUACUAAAUUAAUACUAGAAGGGUUACAUAAAU	–	–	37.2 nM	24.6 nM
CUCUUGUUAGGAUAUCAAACUGGCAGCGGAGCUGGCAGAAGUGAGAAGGGACAUGAGGAUCACCCAUGUAAGAA	–	–	69.2 nM	228 nM
AUAGGUUAAGGAGGAUAUAGAGGGAGACGUACACAUGAGGAUCACCCAUGUAUUUAAUUAGUUUACUAGAAGGCUUAUGAUUGU	65.5 nM	101 nM	–	–
GGACGUCCCAUUAACAUGAGGAUCACCCAUGUCAAAAGACAUGAGGAUAUGCUACCUAAUUGGUAGCAGAAGGCAUGGACGUCC	878 nM	85.4 nM	–	–
GCUUCACAUGAGGAUCACCCAUGUCUUCGGAGUCGAGGAUAUGGUCACUGUAAACAGUGGCCAGAAGGCGAGGAGC	54.1 nM	35 nM	–	–
